Data: ChEMBL document CHEMBL4673294, “The discovery of quinoline derivatives, as NF-κB inducing kinase (NIK) inhibitors with anti-inflammatory effects in vitro, low toxicities against T cell growth” (Bioorg Med Chem, 2021)

Tests used:
[1] = target: T1, Mitogen-activated protein kinase kinase kinase 14 (Homo sapiens, UniProt Q99558); assay: Inhibition of recombinant N-terminal GST-fused human NIK (319 to 947 residues) expressed in baculovirus expression system assessed as residual activity at 2 uM incubated for 120 mins in presence of ATP by ADP-glo based luminescence assay relative to control
In short: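 Single-point NIK enzyme activity at 2 μM compound with 10 μM ATP; human recombinant MAP3K14, 120 min room-temperature reaction, ADP-Glo luminescence read-out converted to ADP concentration.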
Target sequence in this assay (Q99558 whole entry, looked up, the tested form may be a part): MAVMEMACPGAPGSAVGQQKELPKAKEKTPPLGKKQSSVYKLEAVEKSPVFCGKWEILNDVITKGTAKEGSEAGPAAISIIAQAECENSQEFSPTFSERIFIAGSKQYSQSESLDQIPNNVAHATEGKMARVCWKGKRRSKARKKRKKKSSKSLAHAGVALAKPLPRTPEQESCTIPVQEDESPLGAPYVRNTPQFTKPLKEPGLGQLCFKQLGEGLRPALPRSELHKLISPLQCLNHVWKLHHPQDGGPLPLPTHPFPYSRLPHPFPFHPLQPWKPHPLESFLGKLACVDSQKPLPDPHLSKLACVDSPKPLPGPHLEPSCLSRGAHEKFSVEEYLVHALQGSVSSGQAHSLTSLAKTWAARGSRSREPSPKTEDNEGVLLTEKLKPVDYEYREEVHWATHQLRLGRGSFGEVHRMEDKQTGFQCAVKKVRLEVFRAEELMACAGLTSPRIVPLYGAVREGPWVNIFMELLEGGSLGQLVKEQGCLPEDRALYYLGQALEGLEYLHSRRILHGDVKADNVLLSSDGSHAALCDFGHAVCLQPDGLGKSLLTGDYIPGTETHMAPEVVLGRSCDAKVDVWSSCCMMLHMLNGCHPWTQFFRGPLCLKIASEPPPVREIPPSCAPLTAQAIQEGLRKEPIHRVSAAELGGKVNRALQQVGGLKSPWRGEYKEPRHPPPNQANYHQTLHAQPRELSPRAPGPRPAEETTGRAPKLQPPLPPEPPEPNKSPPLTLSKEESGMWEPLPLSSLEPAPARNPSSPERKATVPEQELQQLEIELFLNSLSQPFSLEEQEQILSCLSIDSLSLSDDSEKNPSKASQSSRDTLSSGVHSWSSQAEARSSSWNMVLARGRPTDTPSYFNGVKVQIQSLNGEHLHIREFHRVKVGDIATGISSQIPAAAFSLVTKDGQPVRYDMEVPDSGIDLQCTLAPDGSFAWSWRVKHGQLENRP

[2] = target: T1, Mitogen-activated protein kinase kinase kinase 14; assay: Inhibition of recombinant N-terminal GST-fused human NIK (319 to 947 residues) expressed in baculovirus expression system incubated for 120 mins in presence of ATP by ADP-glo based luminescence assay
In short: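 NIK kinase activity by ADP-Glo: human recombinant MAP3K14 in Tris pH 7.5 buffer with 100 μM Na3VO4, 2 mM DTT, 0.02 mg/mL BSA, 2 mM MgCl2, 5% DMSO; 10 μM ATP; 120 min at room temperature. ADP-Glo reagent 40 min, then detection reagent 40 min; luminescence converted to ADP via standard curve. IC50 from curve fitting; mean ± SD of two independent experiments.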
Target sequence in this assay (Q99558 whole entry, the tested form may be a part): as the sequence (Q99558 whole entry, looked up, the tested form may be a part) above

[3] = Cytotoxicity against mouse T cells assessed as cell growth inhibition at 10 uM after 48 hrs by CCK8 assay relative to control; format: cell-based; conditions: read-out: GI
In short: (§1)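 Unstimulated mouse splenic T cells (no Con A) exposed to compound at 10 μM; growth measured by absorbance, with rate computed from test, blank and control well absorbances; mean ± SD of three independent experiments.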

[4] = test system: J774; assay: Antiinflammatory activity in mouse J774 cells assessed as inhibition of LPS-induced NO production at 1 uM preincubated for 2 hrs followed by LPS stimulation and measured after 22 hrs by Griess reagent based assay relative to control; format: functional; conditions: time 24 hrs
[5] = Antiinflammatory activity in mouse T cells assessed as inhibition of ConA-induced induced T cell proliferation at 0.4 uM incubated for 48 hrs by CCK8 assay relative to control; format: functional
In short: (§2)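 Mouse splenic T cells, isolated by negative selection kit, seeded at 2×10^6 cells/mL in RPMI with penicillin/streptomycin and glutamine. Compound at 2 or 0.4 μM (triplicate wells), DMSO control; Con A 5 μg/mL added, 48 h at 37 °C, 5% CO2. CCK8 absorbance; inhibition rate from test, blank and control wells; three independent experiments.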

[6] = Antiinflammatory activity in mouse T cells assessed as inhibition of ConA-induced induced T cell proliferation at 2 uM incubated for 48 hrs by CCK8 assay relative to control; format: functional; in short: as §2
[7] = Cytotoxicity against mouse T cells assessed as cell growth inhibition at 10 uM after 48 hrs by CCK8 assay; format: cell-based; in short: as §1
[8] = Tmax in Sprague-Dawley rat at 10 mg/kg, po administered as single dose by LC-MS analysis; format: ADME, organism-based; conditions: in vivo
In short: (§3)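 Male Sprague-Dawley, 8 weeks old, fasted overnight, n = 3; single gavage at 10 mg/kg as 1 mg/mL suspension in 0.5% CMC-Na/0.2% Tween 80. Plasma precipitated with acetonitrile plus internal standards; LC/MS quantitation.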

[9] = Intrinsic hepatic clearance in dog; format: ADME, Canis lupus familiaris; conditions: in vivo, read-out: CLH
In short: (§4)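 In vivo intrinsic clearance scaled from microsomal CLint (mL/min/mg protein) × microsomal protein per g liver × liver weight per kg body weight.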

[10] = Intrinsic clearance in rat liver microsomes assessed per mg protein incubated for 10 mins followed by potassium phosphate buffer addition and measured up to 60 mins by LC-MS analysis; format: ADME, Microsome; conditions: time <=70 min, read-out: CLH
In short: (§5)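 Rat, dog, monkey and human liver microsomes: compound preincubated with microsomes 10 min at 37 °C; samples quenched at 0, 5, 15, 30, 60 min with tolbutamide/labetalol, plus a 60 min no-cofactor control with 100 mM potassium phosphate buffer. Centrifuged, remaining compound by LC-MS; T1/2 and CL by first-order kinetics.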

[11] = Half life in Sprague-Dawley rat at 10 mg/kg, po administered as single dose by LC-MS analysis; format: ADME, organism-based; conditions: in vivo; in short: as §3
[12] = AUC (0 to infinity) in Sprague-Dawley rat at 1 mg/kg, iv administered as single bolus dose by LC-MS analysis; format: ADME, organism-based; design: route intravenous, time infinity, dose 1 mg/kg; conditions: in vivo
In short: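 Male Sprague-Dawley rats, 8 weeks old, fasted overnight, received a single rapid tail-vein bolus. Vehicle was DMSO:PEG200:saline 20:20:60 v/v/v at 0.2 mg/mL. Plasma concentrations were followed over time. Plasma was deproteinised with acetonitrile containing verapamil and glibenclamide, diluted with water and analysed by LC/MS. Values are mean ± SD, n = 3 rats.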

[13] = Half life in Sprague-Dawley rat at 1 mg/kg, iv administered as single bolus dose by LC-MS analysis; format: ADME, organism-based; conditions: in vivo
In short: (§6)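 Male Sprague-Dawley, 8 weeks old, fasted overnight, n = 3; single IV bolus via tail vein at 1.0 mg/kg in DMSO:PEG200:saline 20:20:60 (0.2 mg/mL). Plasma protein-precipitated with acetonitrile containing internal standards, analysed by LC/MS.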

[14] = Oral bioavailability in Sprague-Dawley rat at 10 mg/kg administered as single dose by LC-MS analysis; format: ADME, organism-based; conditions: in vivo
[15] = Intrinsic hepatic clearance in human; format: ADME; conditions: read-out: CLH; in short: as §4
[16] = Elimination half life in human liver microsomes incubated for 10 mins followed by potassium phosphate buffer addition and measured up to 60 mins by LC-MS analysis; format: ADME, Microsome; conditions: time <=70 min, read-out: LambdaZ
In short: (§7)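 The test compound was pre-incubated with liver microsomes at 37 °C for 10 min. NCF60 wells received 100 mM potassium phosphate buffer and were incubated 1.0 h at 37 °C. The reaction was stopped with a 1:1 tolbutamide/labetalol mixture at 0, 5, 15, 30 and 60 min, then vortexed and centrifuged at 4 °C. Remaining parent compound in the supernatant was measured by LC-MS, and T1/2 was calculated by first-order kinetics.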

[17] = Intrinsic clearance in dog liver microsomes assessed per mg protein incubated for 10 mins followed by potassium phosphate buffer addition and measured up to 60 mins by LC-MS analysis; format: ADME, Canis lupus familiaris, Microsome; conditions: time <=70 min, read-out: CLH; in short: as §5
[18] = AUC (0 to infinity) in Sprague-Dawley rat at 10 mg/kg, po administered as single dose by LC-MS analysis; format: ADME, organism-based; design: route oral, time infinity, dose 10 mg/kg; conditions: in vivo
In short: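 Male Sprague-Dawley rats, 8 weeks old, fasted overnight, were dosed once by oral gavage. The compound was suspended at 1.0 mg/mL in saline with 0.5% CMC-Na and 0.2% Tween 80. Plasma concentrations were followed over time. Plasma was deproteinised with acetonitrile containing verapamil and glibenclamide, diluted with water and analysed by LC/MS. Values are mean ± SD, n = 3 rats.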

[19] = Clearance in Sprague-Dawley rat at 1 mg/kg, iv administered as single bolus dose by LC-MS analysis; format: ADME, organism-based; conditions: in vivo; in short: as §6
[20] = Elimination half life in monkey liver microsomes incubated for 10 mins followed by potassium phosphate buffer addition and measured up to 60 mins by LC-MS analysis; format: ADME, Macaca mulatta, Microsome; conditions: rhesus monkey, time <=70 min, read-out: LambdaZ; in short: as §7
[21] = Intrinsic clearance in human liver microsomes assessed per mg protein incubated for 10 mins followed by potassium phosphate buffer addition and measured up to 60 mins by LC-MS analysis; format: ADME, Microsome; conditions: time <=70 min, read-out: CLH; in short: as §5
[22] = Elimination half life in dog liver microsomes incubated for 10 mins followed by potassium phosphate buffer addition and measured up to 60 mins by LC-MS analysis; format: ADME, Canis lupus familiaris, Microsome; conditions: time <=70 min, read-out: LambdaZ; in short: as §7
[23] = Intrinsic clearance in monkey liver microsomes assessed per mg protein incubated for 10 mins followed by potassium phosphate buffer addition and measured up to 60 mins by LC-MS analysis; format: ADME, Macaca mulatta, Microsome; conditions: rhesus monkey, time <=70 min, read-out: CLH; in short: as §5
[24] = Cmax in Sprague-Dawley rat at 10 mg/kg, po administered as single dose by LC-MS analysis; format: ADME, organism-based; design: route oral, dose 10 mg/kg; conditions: in vivo; in short: as §3
[25] = Elimination half life in rat liver microsomes incubated for 10 mins followed by potassium phosphate buffer addition and measured up to 60 mins by LC-MS analysis; format: ADME, Microsome; conditions: time <=70 min, read-out: LambdaZ; in short: as §7
[26] = Intrinsic hepatic clearance in rat; format: ADME; conditions: in vivo, read-out: CLH; in short: as §4
[27] = Intrinsic hepatic clearance in monkey; format: ADME, Macaca mulatta; conditions: rhesus monkey, in vivo; read-out: CLH; in short: as §4
[28] = Initial plasma concentration in Sprague-Dawley rat at 1 mg/kg, iv administered as single bolus dose by LC-MS analysis; format: ADME, organism-based; in short: as §6
[29] = Volume of distribution in Sprague-Dawley rat at 1 mg/kg, iv administered as single bolus dose by LC-MS analysis; format: ADME, organism-based; conditions: in vivo; in short: as §6
[30] = test system: JJN-3; assay: Antiproliferative activity against human JJN-3 cells transfected with plasmid expressing NIK; format: functional, cell-based

O=C(Nc1ccc2nccc(-c3cn[nH]c3)c2c1)c1nccs1
Activity [1]: 72.3%

CC(O)(C#Cc1ccc2nc(OCCN3CCOCC3)cc(-c3cn[nH]c3)c2c1)c1nccs1 (stereo not drawn)
Activity [1]: 92%

CC(O)(/C=C/c1ccc2nccc(-c3cn[nH]c3)c2c1)c1nccs1 (stereo not drawn)
IC50 [2]: 2080 nM

CC(O)(C#Cc1ccc2nccc(-c3cn[nH]c3)c2c1)c1ccccn1 (stereo not drawn)
IC50 [2]: 591 nM

CC(O)(C#Cc1ccc2c(c1)N(c1nc(N)ncc1Cl)CC2)c1nccs1 (stereo not drawn)
IC50 [2]: 4.9 nM | inhibition at 48 h, 10 µM [3]: 30% | inhibition at 1 µM [4]: 43.9% | inhibition at 0.4 µM [5]: 19% | inhibition at 2 µM [6]: 59.6%

CN(C)CCN(C)c1cc(-c2cn[nH]c2)c2cc(C#CC(C)(O)c3nccs3)ccc2n1 (stereo not drawn)
IC50 [2]: 160 nM | Activity [7]: Non-Toxic | inhibition at 1 µM [4]: 34.6% | inhibition at 0.4 µM [5]: 19.9% | inhibition at 2 µM [6]: 22.7%

CC(C)(O)C#Cc1ccc2nccc(-c3cn[nH]c3)c2c1
IC50 [2]: 1720 nM

CN1CCN(c2cc(-c3cn[nH]c3)c3cc(C#CC(C)(O)c4nccs4)ccc3n2)CC1 (stereo not drawn)
IC50 [2]: 175 nM | inhibition at 48 h, 10 µM [3]: 30% | inhibition at 1 µM [4]: 41% | inhibition at 0.4 µM [5]: 19.4% | inhibition at 2 µM [6]: 36.7%

O=C(Nc1ccc2nccc(-c3cn[nH]c3)c2c1)C1CCCC1
Activity [1]: 83.6%

OC1(C#Cc2ccc3nccc(-c4cn[nH]c4)c3c2)CCCC1
IC50 [2]: 564 nM

CC(O)(C#Cc1ccc2nccc(-c3cn[nH]c3)c2c1)c1cccs1 (stereo not drawn)
IC50 [2]: 524 nM

COCCN(C)c1cc(-c2cn[nH]c2)c2cc(C#CC(C)(O)c3nccs3)ccc2n1 (stereo not drawn)
IC50 [2]: 5.2 nM | inhibition at 48 h, 10 µM [3]: 30% | inhibition at 1 µM [4]: 51.4% | inhibition at 0.4 µM [5]: 33% | inhibition at 2 µM [6]: 53.1%

OC1(C#Cc2ccc3nccc(-c4cn[nH]c4)c3c2)CCCCC1
IC50 [2]: 6050 nM

CC(O)(C#Cc1ccc2nccc(-c3cn[nH]c3)c2c1)c1nccs1 (stereo not drawn)
Tmax [8]: 54 min | CLint scaled [9]: 140 mL/min/kg | IC50 [2]: 22.1 nM | microsomal CLint [10]: 110 µL/min/mg | half-life [11]: 71.4 min | AUC(0-inf) [12]: 408 ng·h/mL | half-life [13]: 22.9 min | bioavailability [14]: 21.7% | CLint scaled [15]: 40.2 mL/min/kg | Activity [7]: Non-Toxic | half-life [16]: 33.1 min | inhibition at 1 µM [4]: 43.8% | microsomal CLint [17]: 97.5 µL/min/mg | AUC(0-inf) [18]: 885 ng·h/mL | clearance [19]: 43.3 mL/min/kg | half-life [20]: 33.2 min | microsomal CLint [21]: 42.6 µL/min/mg | half-life [22]: 14.2 min | microsomal CLint [23]: 41.8 µL/min/mg | inhibition at 0.4 µM [5]: 36.1% | Cmax [24]: 311 ng/mL | half-life [25]: 12.6 min | CLint scaled [26]: 199 mL/min/kg | inhibition at 2 µM [6]: 52.5% | CLint scaled [27]: 60.2 mL/min/kg | C0 [28]: 1000 ng/mL | Vd [29]: 2.73 L/kg

CNc1cc(-c2cn[nH]c2)c2cc(C#CC(C)(O)c3nccs3)ccc2n1 (stereo not drawn)
IC50 [2]: 26 nM | inhibition at 1 µM [4]: 46.5% | inhibition at 0.4 µM [5]: 18.4% | inhibition at 2 µM [6]: 34.5%

Cn1cc(-c2ccnc3ccc(C#CC(C)(C)O)cc23)cn1
Activity [1]: 99.1%

CC(O)(C#Cc1ccc(N2CCOCC2)c(Nc2ncnc3[nH]ccc23)c1)c1nccs1 (stereo not drawn)
Activity [7]: Non-Toxic

CN1CCC(n2cc(-c3c[nH]nc3Cl)c3cc(C#CC(C)(C)O)c(F)cc32)CC1
EC50 [30]: 61 nM

CC(O)(C#Cc1ccc2nc(O)cc(-c3cn[nH]c3)c2c1)c1nccs1 (stereo not drawn)
IC50 [2]: 38.6 nM | Activity [7]: Non-Toxic | inhibition at 1 µM [4]: 31.4% | inhibition at 0.4 µM [5]: 23.3% | inhibition at 2 µM [6]: 27.2%
